Data set [1] concerns the target T1, NPP1 (ectonucleotide pyrophosphatase/phosphodiesterase family member 1) (Homo sapiens, UniProt P22413).
T1 sequence (P22413 whole entry): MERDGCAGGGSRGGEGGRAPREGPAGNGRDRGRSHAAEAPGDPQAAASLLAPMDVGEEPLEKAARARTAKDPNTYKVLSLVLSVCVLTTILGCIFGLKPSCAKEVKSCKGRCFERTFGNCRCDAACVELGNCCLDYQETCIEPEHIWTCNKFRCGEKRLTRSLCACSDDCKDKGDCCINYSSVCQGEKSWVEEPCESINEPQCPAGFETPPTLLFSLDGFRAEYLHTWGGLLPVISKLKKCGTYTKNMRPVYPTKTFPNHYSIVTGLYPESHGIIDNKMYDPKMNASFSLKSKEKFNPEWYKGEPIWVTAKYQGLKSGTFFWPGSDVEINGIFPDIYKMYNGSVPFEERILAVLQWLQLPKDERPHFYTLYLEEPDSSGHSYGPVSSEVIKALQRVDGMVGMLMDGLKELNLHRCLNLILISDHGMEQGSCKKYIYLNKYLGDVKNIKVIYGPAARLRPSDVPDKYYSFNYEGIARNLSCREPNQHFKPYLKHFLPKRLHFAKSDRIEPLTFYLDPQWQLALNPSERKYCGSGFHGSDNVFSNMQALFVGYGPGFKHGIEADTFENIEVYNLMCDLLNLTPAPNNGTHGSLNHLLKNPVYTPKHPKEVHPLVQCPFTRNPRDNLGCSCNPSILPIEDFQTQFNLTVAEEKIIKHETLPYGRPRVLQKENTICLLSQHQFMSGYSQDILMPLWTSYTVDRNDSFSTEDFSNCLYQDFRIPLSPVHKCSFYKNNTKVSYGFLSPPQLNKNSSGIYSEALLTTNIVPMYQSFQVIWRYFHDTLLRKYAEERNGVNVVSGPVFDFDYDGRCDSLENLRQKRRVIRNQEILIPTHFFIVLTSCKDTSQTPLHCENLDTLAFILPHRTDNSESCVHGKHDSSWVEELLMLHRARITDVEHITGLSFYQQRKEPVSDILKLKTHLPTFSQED
Kind of data set: Drug metabolism assessed as human NPP1-mediated compound hydrolysis at 100 uM after 2 hrs by HPLC analysis relative to UDP-treated control. It is filed as ADME. The note with it: human NPP1 enzyme, read-out: Drug metabolism. In outline:
(§1)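 Compound at 100 µM incubated at 37 °C with hNPP1 for 2 h or hNPP3 for 3 h, in buffer of 1 mM CaCl2, 200 mM NaCl, 10 mM KCl and 100 mM Tris, pH 8.5. Quenched with perchloric acid, neutralized to pH 7 with KOH, then C18 HPLC with isocratic TEAA (pH 7)/CH3CN. Degradation taken from the nucleoside monophosphate peak area minus control, relative to 100% UDP hydrolysis.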

Data set [2] has as its target T2, NPP3 (ectonucleotide pyrophosphatase/phosphodiesterase family member 3) (Homo sapiens, UniProt O14638).
T2 sequence (O14638 whole entry): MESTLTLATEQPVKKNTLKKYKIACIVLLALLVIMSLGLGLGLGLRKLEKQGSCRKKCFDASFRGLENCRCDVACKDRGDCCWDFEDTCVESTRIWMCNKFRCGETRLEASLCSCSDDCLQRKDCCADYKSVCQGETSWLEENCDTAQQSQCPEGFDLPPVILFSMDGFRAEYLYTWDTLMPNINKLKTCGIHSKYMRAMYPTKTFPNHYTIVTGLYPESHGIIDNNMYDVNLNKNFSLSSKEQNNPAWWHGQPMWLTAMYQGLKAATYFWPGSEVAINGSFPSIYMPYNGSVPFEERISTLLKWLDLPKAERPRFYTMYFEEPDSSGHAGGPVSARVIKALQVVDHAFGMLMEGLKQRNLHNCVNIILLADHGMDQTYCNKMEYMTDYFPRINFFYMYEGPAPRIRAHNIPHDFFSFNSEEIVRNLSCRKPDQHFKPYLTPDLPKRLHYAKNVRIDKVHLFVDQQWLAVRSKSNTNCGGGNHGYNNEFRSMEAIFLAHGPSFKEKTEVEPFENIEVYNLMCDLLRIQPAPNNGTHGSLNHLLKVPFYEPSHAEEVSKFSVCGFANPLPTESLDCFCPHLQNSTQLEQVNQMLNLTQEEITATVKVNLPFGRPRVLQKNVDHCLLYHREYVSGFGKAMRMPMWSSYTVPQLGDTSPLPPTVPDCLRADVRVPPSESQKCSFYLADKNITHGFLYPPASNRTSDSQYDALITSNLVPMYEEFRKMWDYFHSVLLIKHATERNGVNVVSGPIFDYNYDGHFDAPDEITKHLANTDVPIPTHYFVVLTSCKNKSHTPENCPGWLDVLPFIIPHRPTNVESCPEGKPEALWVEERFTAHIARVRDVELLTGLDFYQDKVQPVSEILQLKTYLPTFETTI
Kind of data set: Drug metabolism assessed as human NPP3-mediated compound hydrolysis at 100 uM after 3 hrs by HPLC analysis relative to UDP-treated control. It is filed as ADME. As to conditions: human NPP3 enzyme, read-out: Drug metabolism. The procedure, abridged:
as §1

The target of data set [3] is T3, P2Y purinoceptor 6 (Homo sapiens, UniProt Q15077). Kind of data set: Agonist activity at human recombinant P2Y6 receptor expressed in human 1321N1 cells assessed as increase in intracellular calcium level at =>100 uM by fluo-4 dye-based spectrofluorometric analysis. It is filed as functional, cell-based. The procedure, abridged:
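1321N1 cells stably expressing recombinant hP2Y6-R were trypsin/EDTA-detached, loaded with 1 µM Fluo-4/AM in HBSS (Ca2+/Mg2+) for 25 min at 37 °C, then held 25 min at 37 °C for de-esterification. Stirred cuvette suspension read at ex 488/em 520 nm after compound addition, with UDP as control. Fmax/Fmin set with 0.1% Triton X-100 then 50 mM EDTA; [Ca2+] = Kd(F−Fmin)/(Fmax−F).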

Data set [4] addresses T3, P2Y purinoceptor 6. Kind of data set: Antagonist activity at human recombinant P2Y6 receptor expressed in human 1321N1 cells assessed as inhibition of UDP-induced increase in intracellular calcium level at 100 uM incubated for 2 mins prior to UDP induction by fluo-4 dye-based spectrofluorometric analysis. It is filed as functional, cell-based. In outline:
(§2)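 hP2Y6-R-expressing 1321N1 cells, Fluo-4/AM-loaded (1 µM, 25 min, 37 °C, then 25 min de-esterification) in HBSS with Ca2+/Mg2+, stirred in a cuvette with fluorescence at 488/520 nm. Analogue given 2 min before 1 µM UDP stimulation. Calcium calculated from Triton X-100/EDTA calibration. Two experiments in duplicate, mean ± SEM; one-way ANOVA against vehicle control.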

Data set [5] has as its target P2Y purinoceptor 4 (Homo sapiens) (UniProt P51582). Kind of data set: Agonist activity at human recombinant P2Y4 receptor expressed in human 1321N1 cells assessed as increase in intracellular calcium level by fluo-4 dye-based spectrofluorometric analysis. The data set is classed as functional, cell-based.
The target in data set [6] is P2Y purinoceptor 2 (Homo sapiens) (UniProt P41231). Kind of data set: Agonist activity at human recombinant P2Y2 receptor expressed in human 1321N1 cells assessed as increase in intracellular calcium level by fluo-4 dye-based spectrofluorometric analysis. It is filed as functional, cell-based.
Data set [7] deals with T3, P2Y purinoceptor 6. Kind of data set: Antagonist activity at human recombinant P2Y6 receptor expressed in human 1321N1 cells assessed as inhibition of UDP-induced increase in intracellular calcium level incubated for 2 mins prior to UDP induction by fluo-4 dye-based spectrofluorometric analysis. It is filed as functional, cell-based. The procedure, abridged: as §2

Experimental findings from ChEMBL document CHEMBL3603830, “Synthesis and structure-activity relationship of uracil nucleotide derivatives towards the identification of human P2Y6 receptor antagonists” (Bioorg Med Chem, 2015) are described below.

The source made the active and inactive calls. The rule behind the calls is not given here.

T3 sequence (Q15077 whole entry): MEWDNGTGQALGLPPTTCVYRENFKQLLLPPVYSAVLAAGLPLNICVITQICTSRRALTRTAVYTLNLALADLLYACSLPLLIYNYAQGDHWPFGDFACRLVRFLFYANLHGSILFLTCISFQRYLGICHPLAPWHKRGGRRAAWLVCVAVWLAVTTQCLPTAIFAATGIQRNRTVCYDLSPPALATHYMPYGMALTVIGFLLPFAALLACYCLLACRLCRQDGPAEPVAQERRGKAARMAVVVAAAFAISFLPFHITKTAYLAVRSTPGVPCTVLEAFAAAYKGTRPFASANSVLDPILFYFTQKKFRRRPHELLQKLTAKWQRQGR
Chain of P2Y purinoceptor 4 (Homo sapiens) (P51582 whole entry): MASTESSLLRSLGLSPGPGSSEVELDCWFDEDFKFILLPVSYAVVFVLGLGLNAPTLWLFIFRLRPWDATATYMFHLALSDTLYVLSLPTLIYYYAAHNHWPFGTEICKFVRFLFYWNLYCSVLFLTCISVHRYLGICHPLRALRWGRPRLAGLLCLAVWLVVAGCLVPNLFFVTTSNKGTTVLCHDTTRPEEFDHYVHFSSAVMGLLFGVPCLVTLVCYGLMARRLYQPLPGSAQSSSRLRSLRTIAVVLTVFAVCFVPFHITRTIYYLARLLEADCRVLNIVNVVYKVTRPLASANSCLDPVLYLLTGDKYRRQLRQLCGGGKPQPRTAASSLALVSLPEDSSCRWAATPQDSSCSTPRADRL
Chain of P2Y purinoceptor 2 (Homo sapiens) (P41231 whole entry): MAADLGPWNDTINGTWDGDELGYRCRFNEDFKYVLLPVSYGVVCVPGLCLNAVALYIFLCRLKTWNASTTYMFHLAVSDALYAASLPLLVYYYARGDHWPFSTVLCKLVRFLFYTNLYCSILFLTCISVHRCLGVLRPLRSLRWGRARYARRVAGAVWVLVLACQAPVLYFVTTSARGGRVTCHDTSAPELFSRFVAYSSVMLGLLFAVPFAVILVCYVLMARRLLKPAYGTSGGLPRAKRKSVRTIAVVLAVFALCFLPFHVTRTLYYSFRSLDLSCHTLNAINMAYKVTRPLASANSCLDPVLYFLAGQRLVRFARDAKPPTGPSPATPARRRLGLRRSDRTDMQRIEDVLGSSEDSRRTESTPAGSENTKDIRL

Regarding `O=c1ccn([C@@H]2O[C@H](COP(=O)(O)OS(=O)(=O)O)[C@@H](O)[C@H]2O)c(=O)[nH]1`, the metabolised at 2 h, 100 µM in data set [1] is 27.9%. The metabolised at 3 h, 100 µM in data set [2] was 28.3%. Moreover, the outcome at P2Y purinoceptor 6 [3] was Active. Moreover, the inhibition entry at P2Y purinoceptor 6 [4] was “Active”. Besides, the result in data set [5] and in data set [6] was inactive. Also, the IC50 at P2Y purinoceptor 6 [7] was found to be 112 µM.
